ChEMBL document CHEMBL1129596, “Synthesis, biological activity, and molecular modeling of selective 5-HT(2C/2B) receptor antagonists” (J Med Chem, 1996)

What was measured:
[1] = biological target: 5-hydroxytryptamine receptor 2B (Rattus norvegicus, UniProt P30994); test: Inhibition of 5-HT binding to 5-HT2B receptor of Rat stomach fundus; type: tissue-based; conditions: read-out: pA2 (converted)
Method in brief: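 Functional rather than binding assay: inhibition of 5-HT-induced contractions of isolated rat stomach fundus. Values are the mean of at least two determinations, each within 0.2 log unit of the mean.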

[2] = biological target: T1, 5-hydroxytryptamine receptor 2C (Rattus norvegicus, UniProt P08909); test: Displacement of [3H]mesulergine from rat 5-HT2C receptor expressed in HEK293
T1 sequence (P08909 whole entry): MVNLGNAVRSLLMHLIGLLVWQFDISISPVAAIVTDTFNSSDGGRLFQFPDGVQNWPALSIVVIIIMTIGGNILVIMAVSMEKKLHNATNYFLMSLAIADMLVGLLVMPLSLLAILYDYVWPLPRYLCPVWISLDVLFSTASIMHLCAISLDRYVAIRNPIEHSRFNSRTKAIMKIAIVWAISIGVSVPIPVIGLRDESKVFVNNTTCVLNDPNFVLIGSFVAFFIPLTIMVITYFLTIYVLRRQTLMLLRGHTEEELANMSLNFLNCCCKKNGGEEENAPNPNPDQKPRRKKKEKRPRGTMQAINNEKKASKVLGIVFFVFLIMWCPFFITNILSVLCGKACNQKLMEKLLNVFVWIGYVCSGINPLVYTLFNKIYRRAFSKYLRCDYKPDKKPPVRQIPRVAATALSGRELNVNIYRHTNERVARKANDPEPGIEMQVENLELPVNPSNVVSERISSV
Method in brief: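 Binding to cloned rat 5-HT2C receptors expressed in HEK 293 cells, with [3H]mesulergine as radioligand. Each value is the mean of at least two determinations, each lying within 0.2 log unit of the mean.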

[3] = biological target: Serotonin receptor 2a and 2c (5HT2A and 5HT2C) (Rattus norvegicus) (UniProt P08909+P14842); test: Relative affinity for 5-hydroxytryptamine 2C over 5-hydroxytryptamine 2A receptors; type: protein assay
Serotonin receptor 2a and 2c (5HT2A and 5HT2C) (Rattus norvegicus), sequence (P14842 whole entry, looked up, one chain of several): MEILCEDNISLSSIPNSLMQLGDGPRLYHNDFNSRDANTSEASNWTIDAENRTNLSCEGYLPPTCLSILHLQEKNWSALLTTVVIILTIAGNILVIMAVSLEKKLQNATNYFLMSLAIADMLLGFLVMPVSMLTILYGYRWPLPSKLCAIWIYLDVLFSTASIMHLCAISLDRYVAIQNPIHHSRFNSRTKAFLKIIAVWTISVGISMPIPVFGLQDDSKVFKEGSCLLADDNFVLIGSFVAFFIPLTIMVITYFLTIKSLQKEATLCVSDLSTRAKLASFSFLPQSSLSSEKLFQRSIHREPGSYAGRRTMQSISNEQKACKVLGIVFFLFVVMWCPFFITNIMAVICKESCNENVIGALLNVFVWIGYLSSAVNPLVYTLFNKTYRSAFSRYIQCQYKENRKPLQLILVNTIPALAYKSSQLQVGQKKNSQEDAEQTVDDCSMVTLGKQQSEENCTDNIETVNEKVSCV

[4] = biological target: 5-hydroxytryptamine receptor 2A (Rattus norvegicus, UniProt P14842); test: Displacement of [3H]ketanserin from 5-HT2A receptor of rat frontal cortex; type: tissue-based
5-hydroxytryptamine receptor 2A, sequence (P14842 whole entry): as the sequence (P14842 whole entry, looked up, one chain of several) above
Method in brief: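 Radioligand binding in rat frontal cortex membranes with [3H]ketanserin as the labelled ligand. Values are the mean of at least two determinations, each within 0.2 log unit of the mean.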

5-hydroxytryptamine receptor 2B, sequence (P30994 whole entry): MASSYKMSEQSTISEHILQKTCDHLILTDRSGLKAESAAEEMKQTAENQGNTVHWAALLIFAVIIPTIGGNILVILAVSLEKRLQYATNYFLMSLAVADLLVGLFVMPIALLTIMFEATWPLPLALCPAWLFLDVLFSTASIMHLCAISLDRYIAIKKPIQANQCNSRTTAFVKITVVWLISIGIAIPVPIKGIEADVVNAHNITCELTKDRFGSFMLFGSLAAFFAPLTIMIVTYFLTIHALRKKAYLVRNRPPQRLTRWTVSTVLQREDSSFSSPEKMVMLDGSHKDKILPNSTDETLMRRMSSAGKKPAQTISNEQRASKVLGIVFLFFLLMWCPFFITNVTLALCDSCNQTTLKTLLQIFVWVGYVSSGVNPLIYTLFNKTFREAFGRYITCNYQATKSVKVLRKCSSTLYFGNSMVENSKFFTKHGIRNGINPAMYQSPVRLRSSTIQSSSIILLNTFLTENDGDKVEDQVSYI

Row | SMILES | Kb [1] | Ki [2] | Selectivity ratio [3] | Ki [4]
1 | CCCn1ccc2cc3c(cc21)CCN3C(=O)Nc1cccnc1 | 7.94 nM | 12.6 nM | 250 | 3160 nM
2 | Cn1ccc2cc3c(cc21)CCN3C(=O)Nc1cccnc1 | 3.16 nM | 5.01 nM | 100 | 501 nM
3 | O=C(Nc1cccnc1)N1CCc2cc3[nH]ccc3cc21 | 31.6 nM | 126 nM | 13 | 1580 nM
4 | Cn1ccc2c3c(ccc21)N(C(=O)Nc1cccnc1)CC3 | 15.8 nM | 25.1 nM |  | 2000 nM
5 | Cc1coc2cc3c(cc12)CCN3C(=O)Nc1cccnc1 | 1.26 nM | 2.51 nM | 160 | 398 nM
6 | Cn1ccc2c3c(ccc21)CCN3C(=O)Nc1cccnc1 |  | 200 nM |  | 
7 | O=C(Nc1cccnc1)N1CCc2cc3sccc3cc21 | 10 nM | 7.94 nM | 30 | 251 nM
8 | O=C(Nc1cccnc1)N1CCc2cc3c(ccn3Cc3ccccc3)cc21 | 200 nM | 50.1 nM | > 130 | > 6310 nM
9 | CC(C)n1ccc2cc3c(cc21)CCN3C(=O)Nc1cccnc1 | 6.31 nM | 10 nM | 400 | 3980 nM
10 | Cn1ccc2ccc3c(c21)CCN3C(=O)Nc1cccnc1 |  | 63.1 nM | 50 | 3160 nM
11 | Cc1cc2cc3c(cc2n1C)CCN3C(=O)Nc1cccnc1 | 20 nM | 39.8 nM | 80 | 3160 nM
12 | Cn1ccc2cc3c(cc21)N(C(=O)Nc1cccnc1)CC3 |  | 1260 nM |  | 
13 | CN1CCc2cc3c(cc21)CCN3C(=O)Nc1cccnc1 | 12.6 nM | 63.1 nM | 80 | 5010 nM
14 | CCn1ccc2cc3c(cc21)CCN3C(=O)Nc1cccnc1 | 10 nM | 7.94 nM | 160 | 1260 nM
